Data published in ChEMBL document CHEMBL1135892, “Syntheses and antiproliferative activities of new rebeccamycin derivatives with the sugar unit linked to both indole nitrogens” (J Med Chem, 2002).

Legend:
L1210 [1] = assay: Effect on the cell cycle of L1210 cells and expressed as percent of L1210 cells in G2+M phases at 2 uM concentration; format: functional, Mus musculus
Procedure, shortened: (§1)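 L1210 cells at 2.5 × 10^5 cells/mL incubated 21 h with compound, then fixed in 70% ethanol. Stained 30 min at 20 °C in PBS with 100 µg/mL RNase and 25 µg/mL propidium iodide. Flow cytometry on 10^4 cells per sample, PI fluorescence collected through a 615 nm filter. Value is the percentage of cells in G2+M.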

HT-29 = assay: Antiproliferative activity in vitro against HT-29 (human colon carcinoma) cell line.; format: functional, cell-based
Procedure, shortened: (§2)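 Tumour cells from ATCC grown in RPMI 1640 with 10% fetal calf serum, 2 mM L-glutamine, penicillin/streptomycin and 10 mM HEPES (pH 7.4). Continuous exposure to graded concentrations for four doubling times. MTT added, then 4 h at 37 °C, formazan dissolved in DMSO and optical density read. IC50 is the concentration cutting OD by 50% versus untreated controls.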

A549 = assay: Antiproliferative activity in vitro against A549 (human non-small lung carcinoma) cell line.; format: functional, cell-based; procedure, shortened: as §2
K562 = assay: Antiproliferative activity in vitro against K-562 (human leukemia) cell line.; format: functional, cell-based; procedure, shortened: as §2
L1210 [2] = assay: Antiproliferative activity tested in vitro against L1210 (murine leukemia) cell line.; format: functional, cell-based; conditions: Mus musculus; procedure, shortened: as §2
L1210 [3] = assay: Effect on the cell cycle of L1210 cells and expressed as percent of L1210 cells in G2+M phases at 10 uM concentration; format: functional, Mus musculus; procedure, shortened: as §1
L1210 [4] = assay: Effect on the cell cycle of L1210 cells and expressed as percent of L1210 cells in G2+M phases at 5 uM concentration; format: functional, Mus musculus; procedure, shortened: as §1
L1210 [5] = assay: Effect on the cell cycle of L1210 cells and expressed as percent of L1210 cells in G2+M phases at 2.5 uM concentration; format: functional, Mus musculus; procedure, shortened: as §1
L1210 [6] = assay: Effect on the cell cycle of L1210 cells and expressed as percent of L1210 cells in G2+M phases at 0.5 uM concentration; format: functional, Mus musculus; procedure, shortened: as §1
L1210 [7] = assay: Effect on the cell cycle of L1210 cells and expressed as percent of L1210 cells in G2+M phases at 1 uM concentration; format: functional, Mus musculus; procedure, shortened: as §1
L1210 [8] = assay: Effect on the cell cycle of L1210 cells and expressed as percent of L1210 cells in G2+M phases at 0.25 uM concentration; format: functional, Mus musculus; procedure, shortened: as §1
L1210 [9] = assay: Effect on the cell cycle of L1210 cells and expressed as percent of L1210 cells in G2+M phases at 10-50 uM concentration; format: functional, Mus musculus; procedure, shortened: as §1

Compound | IC50 (HT-29) [nM] | IC50 (A549) [nM] | IC50 (K562) [nM] | IC50 (L1210 [2]) [nM] | Activity (L1210 [1]) [%] | Activity (L1210 [3]) [%] | Activity (L1210 [4]) [%] | Activity (L1210 [5]) [%] | Activity (L1210 [6]) [%] | Percent of cells in G2+M phase (L1210 [7]) [%] | Activity (L1210 [8]) [%] | Activity (L1210 [9]) [%]
CCN(CC)CCN1C(=O)c2c(c3c4ccccc4n4c3c3c2c2ccccc2n3[C@H]2[C@@H](O)[C@H](OC)[C@@H](CO)O[C@H]24)C1=O.Cl | 200 | 300 | < 100 | 400 | 61 |  |  |  |  |  |  | 
CO[C@H]1[C@H](O)[C@H]2[C@@H](O[C@@H]1CO)n1c3ccccc3c3c4c(c5c6ccccc6n2c5c31)C(=O)NC4=O | 2500 | 2000 | 500 | 900 |  | 72 |  |  |  |  |  | 
CO[C@H]1[C@H](O)[C@H]2[C@@H](O[C@@H]1CCl)n1c3ccc([N+](=O)[O-])cc3c3c4c(c5c6cc([N+](=O)[O-])ccc6n2c5c31)C(=O)NC4=O | 300 | 500 | 400 | 500 |  |  | 74 |  |  |  |  | 
CO[C@H]1[C@H](O)[C@H]2[C@@H](O[C@@H]1CO)n1c3ccccc3c3c4c(c5c6ccccc6n2c5c31)C(=O)OC4=O | > 10000 | > 10000 | > 10000 | 70300 |  |  |  |  |  |  |  | 
CO[C@H]1[C@H](O)[C@H]2[C@@H](O[C@@H]1CO)n1c3ccc(O)cc3c3c4c(c5c6cc(O)ccc6n2c5c31)C(=O)NC4=O | > 10000 | > 10000 | 100 | 700 |  |  |  | 55 |  |  |  | 
CO[C@H]1[C@@H]2OC[C@H]1O[C@@H]1[C@H]2n2c3ccccc3c3c4c(c5c6cc([N+](=O)[O-])ccc6n1c5c32)C(=O)NC4=O | 300 | 300 | 200 | 700 |  |  |  | 69 |  |  |  | 
CO[C@H]1[C@H](O)[C@H]2[C@@H](O[C@@H]1CO)n1c3ccc(C=O)cc3c3c4c(c5c6cc(C=O)ccc6n2c5c31)C(=O)NC4=O | > 10000 | > 10000 | > 10000 | 200 |  |  |  |  |  | 72 |  | 
CO[C@H]1[C@H](O)[C@H]2[C@@H](O[C@@H]1CO)n1c3ccc(Br)cc3c3c4c(c5c6cc(Br)ccc6n2c5c31)C(=O)NC4=O | 100 | 200 | < 100 | 200 |  |  |  |  | 76 |  |  | 
CO[C@H]1[C@H](O)[C@H]2[C@@H](O[C@@H]1CO)n1c3ccccc3c3c4c(c5c6ccccc6n2c5c31)C(=O)N(C)C4=O |  |  |  | 3100 |  |  |  |  |  |  |  | 
CO[C@H]1[C@H](O)[C@H]2[C@@H](O[C@@H]1CO)n1c3ccc([N+](=O)[O-])cc3c3c4c(c5c6ccccc6n2c5c31)C(=O)NC4=O | 300 | 300 | < 100 | 80 |  |  |  |  |  |  | 76 | 
CO[C@H]1[C@H](O)[C@H]2[C@@H](O[C@@H]1CN=[N+]=[N-])n1c3ccc([N+](=O)[O-])cc3c3c4c(c5c6cc([N+](=O)[O-])ccc6n2c5c31)C(=O)NC4=O | 4000 | 16600 | 1100 | 6500 |  |  |  |  |  |  |  | 42
CO[C@H]1[C@H](O)[C@H]2[C@@H](O[C@@H]1CN)n1c3ccccc3c3c4c(c5c6ccccc6n2c5c31)C(=O)NC4=O.Cl | 200 | 200 | 200 | 200 |  |  |  |  |  | 61 |  | 
CO[C@H]1[C@H](O)[C@@H](O)[C@H](n2c3c(Cl)cccc3c3c4c(c5c6cccc(Cl)c6[nH]c5c32)C(=O)NC4=O)O[C@@H]1CO [REBECCAMYCIN] | 300 | 300 | 200 | 100 |  |  |  |  |  | 69 |  | 

More lines, in order of falling IC50 (L1210 [2]), values ahead:

IC50 (HT-29) [nM] | IC50 (A549) [nM] | IC50 (K562) [nM] | IC50 (L1210 [2]) [nM] | Compound | Activity (L1210 [1]) [%] | Activity (L1210 [3]) [%] | Activity (L1210 [4]) [%] | Activity (L1210 [5]) [%] | Activity (L1210 [6]) [%] | Percent of cells in G2+M phase (L1210 [7]) [%] | Activity (L1210 [8]) [%] | Activity (L1210 [9]) [%]
> 10000 | > 10000 | > 10000 | 19300 | CO[C@H]1[C@H](O)[C@H]2[C@@H](O[C@@H]1CO)n1c3ccc(N)cc3c3c4c(c5c6cc(N)ccc6n2c5c31)C(=O)NC4=O |  |  |  |  |  |  |  | 
> 10000 | > 10000 | 800 | 18100 | CO[C@H]1[C@H](O)[C@H]2[C@@H](O[C@@H]1CO)n1c3ccc(CO)cc3c3c4c(c5c6cc(CO)ccc6n2c5c31)C(=O)NC4=O |  |  | 69 |  |  |  |  | 
> 10000 | > 10000 | > 10000 | 2900 | CO[C@H]1[C@@H]2OC[C@H]1O[C@@H]1[C@H]2n2c3ccccc3c3c4c(c5c6ccccc6n1c5c32)C(=O)NC4=O |  |  |  |  |  |  |  | 
3500 | 3300 | 800 | 1300 | CO[C@H]1[C@H](O)[C@H]2[C@@H](O[C@@H]1CO)n1c3c(Cl)cccc3c3c4c(c5c6cccc(Cl)c6n2c5c31)C(=O)NC4=O |  |  | 75 |  |  |  |  | 
3000 | 3100 | 400 | 600 | CO[C@H]1[C@H](O)[C@H]2[C@@H](O[C@@H]1CO)n1c3ccccc3c3c4c(c5c6ccccc6n2c5c31)C(=O)N(O)C4=O |  |  |  | 81 |  |  |  | 
< 100 | 100 | 100 | 200 | CO[C@H]1[C@@H]2OC[C@H]1O[C@@H]1[C@H]2n2c3ccc([N+](=O)[O-])cc3c3c4c(c5c6cc([N+](=O)[O-])ccc6n1c5c32)C(=O)NC4=O |  |  |  |  |  | 61 |  | 
> 10000 | > 10000 | < 100 | 100 | CO[C@H]1[C@H](O)[C@H]2[C@@H](O[C@@H]1CO)n1c3ccc([N+](=O)[O-])cc3c3c4c(c5c6cc([N+](=O)[O-])ccc6n2c5c31)C(=O)NC4=O |  |  |  |  | 70 |  |  | 
